Sampled rows, rich in hits. Any-hit rate of the full collection: about 2%.
HCV NS3 hel inh: inhibitors of Hepatitis C virus NS3 helicase | inhibition, % at 10.9 µM | NS3 helicase DNA unwinding, Cy5 molecular beacon fluorescence | hit rate 0.56% among 290,000 | AID 1800;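 active = inhibition above the mean of all tested compounds plus 3 SD, set per campaign, cut at about 35% in these data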;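 note: 0% = DMSO wells and 100% = thioflavine S control wells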
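System: Hepatitis C virus NS3 helicase domain fragment enzyme | Reagent: Annealed dual-labelled DNA beacon duplex, ATP-started | Compound dosing: 10.9 µM single point, 0.8% DMSO | Incubation: 1 h reaction at 25 °C, ATP-initiated | Technique: Cy5 fluorescence | Evaluation: Percent inhibition from t60/t0 fluorescence ratio | Benchmarks: Low DMSO, high thioflavine S at 110 µM | Replication: Singlicate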
DNA FID counter: counter-screen for HCV NS3 helicase inhibitors: DNA intercalator displacement | DNA fluorescent intercalator displacement, fluorescence | inhibition, % at 7.9 µM | hit rate 0.17% among 290,000 | AID 1845; in the data active = inhibition above about 37%;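 note: 0% = vehicle and 100% = reference compound; higher means more ethidium bromide displaced from hairpin DNA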
PABP1 MLLE inh: blocks PAM2 peptide binding to the PABP1 MLLE domain. GST-MLLE / FITC-PAM2 fluorescence polarization. hit rate 0.36% among 360,000. inhibition, % at 20 µM. P11940; in the data active = inhibition above about 35%, passing the limit was not always enough;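 note: plate controls were DMSO wells with GST-MLLE for no effect and wells lacking GST-MLLE protein for full effect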
Target sequence (P11940 whole entry, looked up, the tested form may be a part): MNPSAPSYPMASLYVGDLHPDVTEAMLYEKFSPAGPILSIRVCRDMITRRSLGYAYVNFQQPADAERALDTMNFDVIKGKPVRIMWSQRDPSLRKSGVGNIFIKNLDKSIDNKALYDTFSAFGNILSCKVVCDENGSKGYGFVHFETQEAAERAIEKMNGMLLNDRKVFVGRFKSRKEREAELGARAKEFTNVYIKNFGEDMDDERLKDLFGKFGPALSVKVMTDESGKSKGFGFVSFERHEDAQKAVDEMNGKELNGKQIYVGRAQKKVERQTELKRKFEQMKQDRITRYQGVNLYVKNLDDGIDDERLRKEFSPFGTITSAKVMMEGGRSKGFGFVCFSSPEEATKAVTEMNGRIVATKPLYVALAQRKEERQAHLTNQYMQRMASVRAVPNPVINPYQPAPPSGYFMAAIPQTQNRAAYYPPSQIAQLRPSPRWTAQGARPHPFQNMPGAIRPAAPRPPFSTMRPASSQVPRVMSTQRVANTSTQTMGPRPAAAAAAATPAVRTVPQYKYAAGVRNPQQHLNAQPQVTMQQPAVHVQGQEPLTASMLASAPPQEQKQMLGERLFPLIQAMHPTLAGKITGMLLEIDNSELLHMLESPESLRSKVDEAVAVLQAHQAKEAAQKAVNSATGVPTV
HCV core dimer: HCV core protein dimerization inhibition. TR-FRET GST/Flag-core106 dimerization, 1536-well. inhibition, % at 5 µM. hit rate 0.33% among 300,000;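 active = inhibition above the mean of all tested compounds plus 3 SD, set per screening campaign, cut at about 45% in these data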
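test system = GST/Flag-tagged HCV core106 proteins | probe or stimulus = Eu donor and XL665 acceptor anti-tag antibodies | times = compound-protein-antibody incubation 4 h at 22.5 °C | signal = TR-FRET, excitation 340 nm, emission 617 and 671 nm | measure = percent inhibition of core106 dimerization signal | controls = wells lacking GST-core106 and wells with excess unlabelled core106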
eIF4H inh: inhibitors of RNA binding by human eIF4H. inhibition, % at 35 µM. eIF4H fluorescence polarization binding assay. hit rate 0.94% among 290,000. Q15056;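 note: calls also rest on retests at 20 µM and on dose response follow-up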
PABP FP inh: PABP-poly(A) binding inhibition; P11940; inhibition, % at 35 µM; PABP-poly(A) RNA binding, fluorescence polarization; hit rate 1% among 290,000;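 note: calls also rest on retests at 20 µM and on dose response follow-up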
* = called active by the depositor; u = inconclusive; x = not tested or not shown; + = active, no number; ! = not confirmed by another sample. Unless noted, the rule behind the calls is not given here.

SMILES	HCV NS3 hel inh	DNA FID counter	PABP1 MLLE inh	HCV core dimer	eIF4H inh	PABP FP inh
CN(CC(=O)Nc1cccc(F)c1)C(=O)c1ccncc1	-2	-1	-5	-1	5	6
CCc1cc(SC#N)cc(C)c1NC(=O)CCl	2	1	40*	-1	-4	0
Clc1ccc(-c2ccc(-c3nn4c(-c5ccco5)nnc4s3)o2)cc1	12	-7	4	24	x	x
CCN(CC(=O)Nc1c(F)cccc1F)C(=O)CSCc1c(C)noc1C	x	x	-9	4	x	x
CC(NC(=O)/C(C#N)=C/c1ccc(OCC(=O)O)cc1)c1ccccc1 (stereo unspecified)	22	-19	-85	5	16	64*
Cc1cccc(N=Cc2cc3c(cc2[N+](=O)[O-])OCO3)c1	25	-1	-9	28	62*	21*
CCCCCc1nnc(NC(=O)Cc2cccs2)s1	9	-19	-5	71*	56	4
O=C(NC(=S)Nc1ccccc1)c1cncc(C#Cc2ccccc2)c1	7	-2	40*	-11	-5	-2
C=C(C)Cn1c2ccc(NC(=O)NCCc3ccccc3)cc2c(=O)n1C	x	x	-4	x	x	x
O=C(O)CN1C(=O)/C(=C/c2ccc(SCc3ccccc3)o2)SC1=S	17	-2	-123	x	60*	+
Cc1cccc2cc(CN(CCN3CCOCC3)C(=O)Nc3ccccc3F)c(=O)[nH]c12	-1	-12	9	-13	81*	+
c1coc(-c2nnc3sc(Cc4cccs4)nn23)c1	20	-11	-20	24	77*	64*
O=C1C(=Cc2ccc(F)cc2)Cc2ccccc21	x	x	-1	x	x	x
Cc1ccc(S(=O)(=O)NCc2ccc3c(c2)cc(C)n3C)cc1	-3	-18	35	-8	58*	4.3*
Cc1ccc(-n2nnnc2SCC(=O)NNC(=O)c2ccc([N+](=O)[O-])cc2)cc1	0	6	-42	-3	-18	-20
Oc1ccccc1/C=C/c1noc(-c2ccccc2O)n1	-6	2	12	9	3	52*
NS(=O)(=O)c1ccc(CNC(=O)c2sccc2-c2ccccc2)cc1	4	-9	-7	0	-7	1
COc1cc(OC)c2ccc(=O)oc2c1C(CC(=O)N1CCCC1)c1ccc2c(c1)OCO2 (stereo unspecified)	x	x	6	-6	82*	51*
CC(C)c1onc(C(=O)NC2CCCC2)c1[N+](=O)[O-]	-4	-1	16	-3	8.3*	55*
CCCC(NCC(O)COc1ccc(-c2ccccc2)cc1)c1ccccc1 (stereo unspecified)	-73	41*	3	-8	0	-8
C=CCc1c(C)nc(-c2ccccc2)nc1Nc1ccccc1O	-15	-2	0	-13	69	+
Cc1cc(=O)oc2c(CN3CCC(C)CC3)c(O)c(Cl)cc12	11	-9	51*	7	u	u
CC(C)c1cc(CN2C(C)COCC2C)cc(C(C)C)c1O (stereo unspecified)	x	x	8	x	x	x
COc1cc(/C=N/NC(=O)c2ccccn2)cc2c1OCO2	-2	-7	-10	-5	u	79*
COc1ccccc1N1CCN(S(=O)(=O)c2ccc3c(c2)NC(=O)C(C)S3)CC1 (stereo unspecified)	-16	-44	11	16	0	-3
SMILES	HCV NS3 hel inh	DNA FID counter	PABP1 MLLE inh	HCV core dimer	eIF4H inh	PABP FP inh
O=C(N=Nc1c(O)[nH]c2ccc([N+](=O)[O-])cc12)c1ccccc1[N+](=O)[O-]	-6	10	7	1	-11	16
Cc1ccc(C)c(NC2=C(Cl)C(=O)OC2OC(C)C)c1 (stereo unspecified)	2	-10	-7	-7	+	68*
CC(=O)Nc1nc2n(n1)C(c1ccccc1)C=C(c1ccccc1)N2 (stereo unspecified)	-6	-12	59*	-6	18	39
CC1C/C(=C/c2ccco2)C(=O)/C(=C/c2ccco2)C1 (stereo unspecified)	27	-24	x	25	81	0
CN1CCc2cc3c(c4c2[C@H]1[C@H](O)c1ccccc1-4)OCO3	17	97*	68*	-11	109	8
NC(=O)N/N=C/c1coc2ccc3ccccc3c2c1=O	-2	1	2	-1	-8	0
CCC(C)(C)NC(=O)C(c1cccc(OC)c1OC)N(CCOC)C(=O)CCC(=O)Nc1cc(C)on1 (stereo unspecified)	-5	-40	-6	-2	-9	6
Fc1ccc(NCc2nnc(SCc3nnc(-c4ccccc4)o3)n2Cc2ccccc2)cc1	-8	-8	-57	12	58*	35
N=c1c(S(=O)(=O)c2ccc(Br)cc2)cc2c(=O)n3ccccc3nc2n1Cc1ccco1	15	-8	-31	14	96*	64*
O=[N+]([O-])c1ccc(Cl)c2c1C1C=CCC1C(c1ccccn1)N2 (stereo unspecified)	22	10	3	58*	104	52
c1ccc(CC2CCN(C3=Nc4cccc5cccc3c45)CC2)cc1	-19	9	-30	5	92*	83
O=C(O)CCc1ccc(-c2cccs2)o1	18	-7	31	6	70*	36*
CC(OC(=O)CCCN=C1NS(=O)(=O)c2ccccc21)C(=O)Nc1ccccc1F (stereo unspecified)	x	x	4	-4	x	x
O=C(NN=Cc1c(O)ccc2ccccc12)c1ccc2c(c1)OCO2	x	x	-11	x	x	x
COc1ccc(C(=O)NC(=S)N2CCCc3ccccc32)cc1OC	3	-2	41*	8	7	6
O=C(NNC(=O)C1CC=CCC1)c1ccccc1O (stereo unspecified)	8	1	5	1	-13	2
Cc1ccc(-n2c(SCC(=O)O)nc3sc4c(c3c2=O)CC(C)(C)SC4)cc1	x	x	5	x	x	x
Cc1ccc2nc(N3CCN(S(=O)(=O)c4ccc5c(c4)OCCO5)CC3)c(C#N)cc2c1	-7	-3	-5	59*	-2	-7
Cc1ccc(C(=O)OC/C(O)=C(\C#N)c2nc3ccccc3[nH]2)cc1S(=O)(=O)N1CCOCC1	-2	-22	-29	0	13	6
Cc1ccc2ncccc2c1NS(=O)(=O)c1ccccc1	-2	4	-111	-6	8	39
CCc1nnc(NC(=O)c2ccc(Cl)c(S(=O)(=O)N3CCc4ccccc43)c2)s1	-1	-19	-26	51*	-2	8
CCCN1C(=O)c2ccccc2NC1c1ccc(Cl)c(Cl)c1 (stereo unspecified)	-9	-23	-4	10	-8	7
O=C(NC(=S)NNS(=O)(=O)c1ccc(Cl)cc1)c1cccnc1	-30	-1	40*	2	18	1
CC(C)Nc1nc(NCCOc2ccccc2)c2sccc2n1	x	x	-10	x	x	x
COc1ccc(NC2CCCN(C(=O)CCCn3cncn3)C2)cc1OC (stereo unspecified)	7	1	16	-1	7	8
CCOc1ccc(S(=O)(=O)N2CCN(C(=O)CCOc3ccccc3C)CC2)cc1	x	x	-37	4	x	x
C#CCOCCOCCOCCNc1nc(N2CCN(C(=O)[C@H](Cc3ccc(O)cc3)n3cc([C@@H](N)C(C)CC)nn3)CC2)nc(N2CCN(C(=O)[C@H](CCCCN)n3cc([C@@H](N)CO)nn3)CC2)n1 (stereo partly specified)	-72	44*	0	8	23	32
